Compounds with a hit are over-represented: about 4.7% of the library has one in this group of screens.
697 NFkB inh: inhibitors of the PMA/ionomycin-induced NF-kB reporter in 697 B cells | 697 B-cell NF-kB luciferase reporter, 16 h | inhibition, % at 4 µM | hit rate 0.33% among 330,000; in the data active = inhibition above about 35%
aSyn UTR inh: 5' untranslated region of α-synuclein, MLPCN primary screen; alpha-synuclein 5'UTR reporter, inhibitor activity; inhibition, % (tested at 7.5 µM); hit rate 0.82% among 300,000; AID 1813; in the data active = inhibition above about 60%;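 also: H4 neuroglioblastoma cells stably carrying SNCA 5'UTR luciferase fusion; 0% = DMSO wells and 100% = positive control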
VIM-2 inhibitor: blocks Pseudomonas aeruginosa VIM-2 metallo-beta-lactamase; inhibition, % at 5.6 µM; AID 1527; hit rate 0.89% among 290,000; purified VIM-2, nitrocefin hydrolysis, epi-absorbance fluorescence;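 active = inhibition above the mean of all tested compounds plus 3 SD, cutoff set per screening run, cut at about 7.5% in these data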;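 also: red hydrolysis product quenches plate fluorescence so inhibitors raise well fluorescence; 0% = enzyme with DMSO and 100% = DMSO without enzyme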
IMP-1 inhibitor: inhibitors of Pseudomonas aeruginosa IMP-1 metallo-beta-lactamase; inhibition, % at 5.6 µM; purified IMP-1, nitrocefin hydrolysis, epi-absorbance fluorescence; hit rate 0.45% among 290,000;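 active = inhibition above the mean plus 3 SD of all compounds in the same screening run, cut at about 4.5% in these data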;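 also: 0% = IMP-1 with DMSO and 100% = DMSO wells lacking enzyme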
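System: purified IMP-1 / Input: IMP-1 dispensed at 0.2 nM / Medium: 50 mM HEPES pH 7.1, 50 µM ZnSO4, 0.05% Brij 35 / Timing: 15 min enzyme–compound preincubation, then 25 min nitrocefin reaction, 25 °C / Technique: plate fluorescence quenching by hydrolysis product, ex 480/em 530 nm / Repeats: singlicate testing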
Mdm2-MdmX inh: human Mdm2/MdmX binding inhibition | inhibition, % at 8 µM | SaOS-2 split-luciferase Mdm2/MdmX complementation, luminescence | hit rate 3% among 330,000 | O15151+Q00987 | AID 485346;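 active = inhibition of at least 50% at 8 µM in the primary screen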
Target sequence (O15151 whole entry, looked up): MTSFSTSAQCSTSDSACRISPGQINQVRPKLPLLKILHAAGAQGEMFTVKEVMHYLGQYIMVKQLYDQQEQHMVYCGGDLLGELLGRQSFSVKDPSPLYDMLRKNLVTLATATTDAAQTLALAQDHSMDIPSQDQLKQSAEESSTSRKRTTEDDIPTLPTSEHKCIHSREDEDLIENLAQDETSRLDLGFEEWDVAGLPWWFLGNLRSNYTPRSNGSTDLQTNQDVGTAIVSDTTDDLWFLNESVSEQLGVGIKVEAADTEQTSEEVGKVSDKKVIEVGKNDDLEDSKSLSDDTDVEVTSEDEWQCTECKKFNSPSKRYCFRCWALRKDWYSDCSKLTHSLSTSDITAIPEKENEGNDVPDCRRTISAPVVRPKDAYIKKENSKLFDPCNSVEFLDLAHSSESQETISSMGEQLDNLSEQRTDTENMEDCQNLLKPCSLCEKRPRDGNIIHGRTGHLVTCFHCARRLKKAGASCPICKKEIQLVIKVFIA
Target sequence (Q00987 whole entry, looked up): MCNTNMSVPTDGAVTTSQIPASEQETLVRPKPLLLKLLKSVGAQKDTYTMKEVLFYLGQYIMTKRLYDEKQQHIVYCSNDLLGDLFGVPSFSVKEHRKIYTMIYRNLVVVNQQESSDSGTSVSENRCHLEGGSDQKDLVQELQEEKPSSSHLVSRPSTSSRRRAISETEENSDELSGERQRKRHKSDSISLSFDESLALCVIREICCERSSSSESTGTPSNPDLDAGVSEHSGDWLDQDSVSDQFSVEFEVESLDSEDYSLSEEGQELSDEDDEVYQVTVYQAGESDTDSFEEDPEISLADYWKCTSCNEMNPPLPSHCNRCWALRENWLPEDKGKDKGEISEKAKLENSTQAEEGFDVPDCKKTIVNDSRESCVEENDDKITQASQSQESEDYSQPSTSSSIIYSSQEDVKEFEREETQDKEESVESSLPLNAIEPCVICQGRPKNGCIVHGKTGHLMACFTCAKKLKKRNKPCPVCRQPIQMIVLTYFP
Jurkat NFkB inh: lowers PMA/ionomycin-induced NF-kB signal in Jurkat cells. hit rate 0.53% among 330,000. AID 435003. inhibition, % at 4 µM. PMA/ionomycin-induced NF-kB luciferase reporter, luminescence; in the data active = inhibition above about 50%
Jurkat NFkB conf: inhibitors of the PMA/ionomycin-induced NF-kB reporter in Jurkat cells, retest | inhibition, % at 4 µM | shares compounds with Jurkat NFkB inh | Jurkat NF-kB luciferase, 16 h | hit rate 27% among 2,700;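 active = inhibition reaching about 45% at 4 µM in either replicate, limit read from the data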;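 also: plate controls were PMA/ionomycin stimulated DMSO wells for no effect and unstimulated DMSO wells for full effect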
Mdm2 MdmX conf: human Mdm2/MdmX binding inhibition, confirmed. shares compounds with Mdm2-MdmX inh. luminescent assay. inhibition, % at 8 µM. hit rate 55% among 10,000. AID 489028; in the data active = inhibition above about 40%
Full FLuc ctr: full-length luciferase inhibition in Mdm2/MdmX counter-screen | shares compounds with Mdm2-MdmX inh | SaOS-2 full-length luciferase counterscreen, luminescence | inhibition, % at 8 µM | hit rate 77% among 6,200;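 active = mean inhibition at 8 µM reaching about 37%, which flags the compound as non-specific, limit read from the data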;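 also: p53-null SaOS-2 cells with luciferase driven by a doxycycline-inducible promoter; compound on cells about two nights before reading with doxycycline added after day one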
The depositor's hits bear a star; · = not tested or not shown.

SMILES | 697 NFkB inh | aSyn UTR inh | VIM-2 inhibitor | IMP-1 inhibitor | Mdm2-MdmX inh | Jurkat NFkB inh | Jurkat NFkB conf | Mdm2 MdmX conf | Full FLuc ctr
COc1ccc(-c2nnc(SCC(=O)/C(C#N)=C(\C)N)o2)cc1 | -189 | -16 | -2 | -1 | -3 | -162 | -98 | · | ·
CCOC(=O)N1CCN(C(=O)c2ccc3c(c2)NC(=O)/C(=C\c2cccc(C)c2)S3)CC1 | -12 | -58 | -3 | -5 | 26 | 3 | · | · | ·
Cn1c(=O)c2c(nc(SCC(=O)N3CCCCCC3)n2C)n(C)c1=O | -1 | 5 | 1 | -3 | -10 | 13 | · | · | ·
CN1CCN(NC(=O)CSc2ccc(Cl)cc2Cl)CC1 | -2 | -8 | -4 | -2 | 10 | -12 | · | · | ·
CN(C)CCCNc1c2ccccc2nc2ccccc12 | 35 | 71* | 12* | -1 | 100* | 99* | -57 | 100* | 52*
Cc1c(C(=O)N/N=C/c2c(O)ccc3ccccc23)nnn1-c1nonc1N | 20 | 63* | -6 | -3 | 67* | 55* | 76* | 81* | 52*
CSc1cc(N2CCOCC2)nc(-c2ccccc2Cl)n1 | 4 | 5 | -2 | -4 | 14 | -4 | · | · | ·
CC(C)CN(CC(C)C)C(=O)COc1ccccc1C(N)=O | 11 | 13 | 0 | -2 | 16 | -1 | · | · | ·
CCOc1ccc(Br)cc1C1=CC(=O)C[C@H](c2ccc(OC)cc2)C1 | -53 | · | · | · | 55* | 65* | 47 | 48* | 48*
CCCCCCCCC[n+]1cccc2c3ccccc3ccc21 | -23 | 69* | 1 | 0 | 91* | 71* | 68* | 87* | 57*
Nc1ncnc2c1ncn2[C@@H]1O[C@H](CNCc2cn(CC(=O)NC3CC3)c3ccccc23)[C@@H](O)[C@H]1O | -14 | · | · | · | -10 | -18 | · | · | ·
O=C(c1ccc(Cl)c(S(=O)(=O)N2CCCC2)c1)N1CCCC(C(F)(F)F)C1 (configuration not stated) | 7 | 3 | · | · | 17 | -4 | · | · | ·
COC(=O)c1ccccc1NC(=O)CSc1nc(-c2ccco2)cc(C(F)(F)F)n1 | 0 | · | -2 | -3 | 67* | 56* | 43 | 62* | 74*
COc1ccc(C=C2c3ccccc3C(=O)c3ccccc32)c(OC)c1 | 13 | 98* | 0 | -4 | 66* | 66* | 61* | 57* | 97*
CN(C)c1ccc(-c2nnc(-c3ccccc3F)o2)cc1 | -208 | -38 | 2 | -2 | -148 | -174 | -107 | · | ·
Nc1c(Cl)cc(C2=NCCn3c2c2ccc(C(F)(F)F)cc2[n+]3[O-])cc1Cl | -19 | -10 | · | · | 3 | 15 | · | · | ·
O=C(COC(=O)CNC(=O)c1ccccc1)NCCCc1ccccc1 | 21 | · | · | · | -13 | 3 | · | · | ·
CC1(C)Cc2c(sc(NC(=O)COc3cccc4ccccc34)c2C#N)C(C)(C)N1 | -17 | 72* | 3 | 19* | 98* | 87* | 62* | 100* | 51*
O=C(CCC(=O)Nc1cccc(Cl)c1)N/N=C/c1cc([N+](=O)[O-])ccc1O | 8 | -2 | -2 | 0 | 42 | 9 | · | · | ·
CCN(c1ccccc1)S(=O)(=O)c1ccc(C(=O)NC2CCN(Cc3ccccc3)CC2)cc1 | 27 | · | · | · | 54* | 74* | 65* | 55* | 57*
CCCC(=O)NC(c1ccc(C(C)C)cc1)c1ccc2cccnc2c1O (configuration not stated) | -33 | 83* | -4 | -1 | 80* | 60* | 81* | 88* | 21
O=C(Nc1nc2ccccc2s1)NC1CCCCC1 | -133 | -20 | -4 | -2 | -221 | -179 | -112 | · | ·
OCCN1CCN(c2ncnc3c2c(-c2ccccc2)cn3-c2ccc(F)cc2)CC1 | 7 | 15 | 4 | -2 | 25 | 9 | · | · | ·
OCCNCC(O)Cn1c2ccccc2c2ccccc21 (configuration not stated) | 12 | 0 | 3 | 0 | 17 | 4 | · | · | ·
